Publication PMC10373466 (ACS Omega, 2023)
Where “and” joins values, the source holds several entries; their conditions need not be identical. Equal values may be shown once.

Legend:
BACE-1 = BACE-1 (Homo sapiens, UniProt P56817); assay: β-Secretase inhibition assay; assay type: biochemical; conditions: BACE-1 IC50 ± SD
hAChE = hAChE (Homo sapiens, UniProt P22303); assay: In vitro AChE inhibition assay; assay type: biochemical; conditions: for IC50: in vitro AChE inhibition IC50 ± SD, Ellman method, n = 3
Chain of hAChE (P22303 32-614): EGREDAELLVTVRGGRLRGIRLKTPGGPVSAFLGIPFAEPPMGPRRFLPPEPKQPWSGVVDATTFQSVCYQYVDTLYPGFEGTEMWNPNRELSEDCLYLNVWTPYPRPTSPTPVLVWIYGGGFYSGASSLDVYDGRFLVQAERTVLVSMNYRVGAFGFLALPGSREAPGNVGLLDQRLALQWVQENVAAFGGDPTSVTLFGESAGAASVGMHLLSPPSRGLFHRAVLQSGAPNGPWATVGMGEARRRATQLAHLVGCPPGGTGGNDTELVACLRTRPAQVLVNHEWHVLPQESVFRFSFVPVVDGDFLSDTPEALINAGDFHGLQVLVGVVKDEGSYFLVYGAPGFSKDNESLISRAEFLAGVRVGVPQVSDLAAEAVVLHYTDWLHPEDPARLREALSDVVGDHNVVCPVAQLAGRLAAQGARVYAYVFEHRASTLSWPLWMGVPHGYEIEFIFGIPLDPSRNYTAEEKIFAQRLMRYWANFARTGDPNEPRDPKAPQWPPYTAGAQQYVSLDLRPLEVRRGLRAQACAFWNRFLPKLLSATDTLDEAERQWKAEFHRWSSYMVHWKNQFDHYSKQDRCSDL

hBuChE = hBuChE (Homo sapiens, UniProt P06276); assay: In vitro BuChE inhibition assay; assay type: biochemical; conditions: for IC50: BuChE IC50 ± SD, modified Ellman method
Chain of hBuChE (P06276 29-602): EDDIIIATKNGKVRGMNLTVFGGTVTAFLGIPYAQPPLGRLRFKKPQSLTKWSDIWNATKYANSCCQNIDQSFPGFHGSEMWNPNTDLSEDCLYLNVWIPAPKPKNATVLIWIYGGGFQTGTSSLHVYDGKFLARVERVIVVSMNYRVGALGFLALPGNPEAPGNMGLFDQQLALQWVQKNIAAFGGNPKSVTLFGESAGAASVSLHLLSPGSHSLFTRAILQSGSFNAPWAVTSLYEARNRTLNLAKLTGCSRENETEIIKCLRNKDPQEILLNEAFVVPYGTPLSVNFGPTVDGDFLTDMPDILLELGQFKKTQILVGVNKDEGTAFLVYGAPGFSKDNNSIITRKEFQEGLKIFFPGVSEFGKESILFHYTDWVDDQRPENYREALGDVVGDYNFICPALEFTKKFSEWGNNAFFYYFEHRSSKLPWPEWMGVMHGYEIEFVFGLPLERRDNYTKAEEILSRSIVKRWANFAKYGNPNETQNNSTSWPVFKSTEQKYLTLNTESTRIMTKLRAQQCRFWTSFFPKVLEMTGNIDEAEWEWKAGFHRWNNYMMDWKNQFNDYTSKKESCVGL

HepG2 cell line = assay: In vitro hepatotoxicity MTT assay; conditions: ratio of hepatotoxicity IC50 to AChE IC50
[1] = In vitro hepatotoxicity MTT assay; conditions: human
[2] = Metal chelation assay, UV–vis spectroscopy; assay type: physicochemical; conditions: compound 30 μM, ZnSO4 30 μM, ethanol
How it was run: (§1)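 Test compound and metal salt (CuSO4, ZnSO4 or FeSO4) mixed in ethanol, both at 30 μM final, and incubated 30 min at room temperature. UV-vis spectra were recorded from 200 to 600 nm for the compound alone, the metal alone and the mixture. Spectra of metal alone and compound alone were subtracted from the mixture spectrum to give the difference spectrum attributed to complex formation.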

[3] = Metal chelation assay, UV–vis spectroscopy; assay type: physicochemical; conditions: compound 30 μM, FeSO4 30 μM, ethanol
How it was run: as §1

[4] = Metal chelation assay, UV–vis spectroscopy; assay type: physicochemical; conditions: compound 30 μM, CuSO4 30 μM, ethanol
How it was run: as §1

[5] = Total antioxidant capacity; conditions: Trolox TAC value = 1.00
[6] = In vitro neurotoxicity MTT assay; assay type: cell-based; conditions: human, SH-SY5Y neuroblastoma cells
hMAO-B = molecular target: T1, hMAO-B (Homo sapiens, UniProt P27338); assay: biochemical; assay type: biochemical
T1 sequence (P27338 1-520): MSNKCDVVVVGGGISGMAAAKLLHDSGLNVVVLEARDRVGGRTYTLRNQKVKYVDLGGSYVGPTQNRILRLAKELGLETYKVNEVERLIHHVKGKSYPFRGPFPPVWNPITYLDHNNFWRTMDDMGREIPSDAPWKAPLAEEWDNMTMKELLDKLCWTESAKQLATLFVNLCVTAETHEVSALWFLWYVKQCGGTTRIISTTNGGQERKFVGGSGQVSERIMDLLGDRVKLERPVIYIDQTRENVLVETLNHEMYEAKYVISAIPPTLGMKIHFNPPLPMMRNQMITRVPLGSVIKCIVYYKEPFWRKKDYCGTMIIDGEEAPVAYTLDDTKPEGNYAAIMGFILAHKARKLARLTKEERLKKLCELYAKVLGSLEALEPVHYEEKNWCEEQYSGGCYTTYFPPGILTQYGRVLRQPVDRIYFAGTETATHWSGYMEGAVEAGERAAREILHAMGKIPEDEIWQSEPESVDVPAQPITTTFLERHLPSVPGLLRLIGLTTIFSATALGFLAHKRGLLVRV

Aβ1–42 = Aβ1–42 (Homo sapiens, UniProt P05067); assay: Self-induced Aβ1–42 aggregation inhibition; assay type: biochemical; conditions: for IC50: Aβ1–42 aggregation inhibition IC50, self-induced aggregation; for inhibition at 10 µM: read-out: Aβ1–42 (% inhibition at 10 μM)
Chain of Aβ1–42 (P05067 672-713): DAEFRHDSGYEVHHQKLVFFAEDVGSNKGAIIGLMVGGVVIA

Chain of BACE-1 (P56817 46-501): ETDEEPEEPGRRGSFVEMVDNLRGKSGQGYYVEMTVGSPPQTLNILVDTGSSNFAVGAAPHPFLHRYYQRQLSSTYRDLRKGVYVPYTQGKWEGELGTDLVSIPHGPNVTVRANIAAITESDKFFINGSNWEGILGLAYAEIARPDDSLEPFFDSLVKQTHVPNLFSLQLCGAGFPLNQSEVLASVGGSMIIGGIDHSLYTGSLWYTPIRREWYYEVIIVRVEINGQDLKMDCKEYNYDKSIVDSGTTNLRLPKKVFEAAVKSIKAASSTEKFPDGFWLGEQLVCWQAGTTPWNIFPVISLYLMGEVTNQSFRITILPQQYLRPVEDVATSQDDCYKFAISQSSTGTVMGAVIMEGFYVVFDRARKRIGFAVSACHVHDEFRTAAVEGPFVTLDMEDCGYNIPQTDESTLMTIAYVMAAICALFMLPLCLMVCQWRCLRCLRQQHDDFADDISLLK

Row | Compound | IC50 (BACE-1) [nM] | AChE SI (selectivity index) = IC50 of BuChE/IC50 of AChE (hAChE) | IC50 (hAChE) [nM] | BuChE SI (selectivity index) = IC50 of AChE/IC50 of BuChE (hBuChE) | IC50 (hBuChE) | safety index ratio (SI) (HepG2 cell line) | IC50 at 24 h [1] [nM] | UV–vis spectral change on addition of ZnSO4 (metal chelation) [2] | UV–vis spectral change on addition of FeSO4 (metal chelation) [3] | UV–vis spectral change on addition of CuSO4 (metal chelation) [4] | total antioxidant capacity (Trolox equivalent) [5] | IC50 [6] [nM] | IC50 (hMAO-B) [nM] | IC50 (Aβ1–42) [nM] | inhibition at 10 µM (Aβ1–42) [%] | fold more active than rivastigmine (BuChE inhibition) (hBuChE) [fold] | times better than iproniazid (MAO-B inhibition) (hMAO-B) [times] | times more active than curcumin (Aβ aggregation inhibition) (Aβ1–42) [fold]
1 | Nc1c2c(nc3c1C(c1cccc([N+](=O)[O-])c1)c1ccc(OS(=O)(=O)c4ccc(F)cc4)cc1O3)CCCC2 (centres unmarked) [4c, 11-Amino-12-(3-nitrophenyl)-7,9,10,12-tetrahydro-8H-chromeno[2,3-b]quinolin-3-yl-4-fluorobenzenesulfonate] | 2680 ± 123 | 1.11 | 620 ± 30 | 0.90 | 690 ± 41 nM | 125.26 | 78300 ± 3600 | extraordinary hyperchromic shifts | extraordinary hyperchromic shifts | extraordinary hyperchromic shifts | 0.80 ± 0.032 μmol of Trolox equivalent/μmol tested compound | 27900 ± 1240 | 8040 ± 270 | 4280 ± 170 | 47 | – | – | –
2 | COc1ccc(S(=O)(=O)Oc2ccc3c(c2)Oc2nc4c(c(N)c2C3c2cccc(OC)c2)CCCC4)cc1 (centres unmarked) [4g, 11-Amino-12-(3-methoxyphenyl)-7,9,10,12-tetrahydro-8H-chromeno[2,3-b]quinolin-3-yl-4-methoxybenzenesulfonate] | 1460 ± 68 | 1.18 | 300 ± 10 | 0.85 | 350 ± 21 nM | 417.88 | 126000 ± 5300 | slight hypochromic shift | hyperchromic shifts | hyperchromic shifts | – | 86000 ± 3810 | 12700 ± 430 | 11700 ± 450 | 43 | – | – | –
3 | Cc1ccc(S(=O)(=O)Oc2ccc3c(c2)Oc2nc4c(c(N)c2C3c2ccc(Cl)c(Cl)c2)CCCC4)cc1 (centres unmarked) [4n, 11-Amino-12-(3,4-dichlorophenyl)-7,9,10,12-tetrahydro-8H-chromeno[2,3-b]quinolin-3-yl-4-methylbenzenesulfonate] | 250 ± 11 | 0.38 | 470 ± 20 | 2.59 | 180 ± 11 nM | 141.53 | 67400 ± 3300 | remarkable hyperchromic effect | remarkable hyperchromic effect | remarkable hyperchromic effect | 0.66 ± 0.026 μmol of Trolox equivalent/μmol tested compound | 91700 ± 4060 | 3730 ± 130 | 17400 ± 680 | 40 | ~4 | ~2 | –
4 | Nc1c2c(nc3c1C(c1cccc([N+](=O)[O-])c1)c1ccc(OCC(=O)c4ccc(Cl)cc4)cc1O3)CCCC2 (centres unmarked) [5c, 2-[11-Amino-12-(3-nitrophenyl)-7,9,10,12-tetrahydro-8H-chromeno[2,3-b]quinolin-3-yl]oxy-1-(4-chlorophenyl)ethan-1-one] | 380 ± 17 | 0.19 | 440 ± 20 | 5.37 | 82 nM and 80 nM | 427.73 | 188000 ± 6900 | slight hyperchromic effect | noteworthy hyperchromic effect | noteworthy hyperchromic effect | 0.88 ± 0.034 μmol of Trolox equivalent/μmol tested compound | 36300 ± 1430 | 5150 ± 170 | 2850 ± 110 | 59 | 10 | – | –
5 | Nc1c2c(nc3c1C(c1ccc(Cl)c(Cl)c1)c1ccc(OCC(=O)c4ccc(Cl)cc4)cc1O3)CCCC2 (centres unmarked) [5d, 2-[11-Amino-12-(3,4-dichlorophenyl)-7,9,10,12-tetrahydro-8H-chromeno[2,3-b]quinolin-3-yl]oxy-1-(4-chlorophenyl)ethan-1-one] | 440 ± 21 | 0.59 | 250 ± 10 | 1.69 | 140 ± 9 nM | 611.51 | 154000 ± 6200 | slight hyperchromic shift | noticeable optical shift | slight hyperchromic shift | – | 71100 ± 2800 | 2420 ± 80 | 740 ± 30 | 76 | 5 | ~3 | 8
6 | Nc1c2c(nc3c1C(c1ccc(Cl)c(Cl)c1)c1ccc(OCC(=O)c4ccccc4)cc1O3)CCCC2 (centres unmarked) [5i, 2-[11-Amino-12-(3,4-dichlorophenyl)-7,9,10,12-tetrahydro-8H-chromeno[2,3-b]quinolin-3-yl]oxy-1-phenylethan-1-one] | 2120 ± 98 | 0.47 | 560 ± 30 | 2.12 | 260 ± 16 nM | 200.53 | 113000 ± 5100 | without remarkable shifts | hyperchromic effect | without remarkable shifts | – | 17200 ± 760 | 1620 ± 50 | 1410 ± 50 | 68 | ~4 | ~4 | –
